In series [1] the target is T1, Hemoglobin HbA (Homo sapiens) (UniProt P69905+P68871). Nature of the series: Binding affinity to hemoglobin (unknown origin) assessed as increase in release of carbon monooxide from carboxyhemoglobin by measuring half life of carboxyhemoglobin at 20:1 compound/Hb tetramer ratio incubated for 1 hr measured every 15 mins for 90 mins (reference value: 80 +/- 0.3 min). In kind it is protein-complex assay.

The target of series [2] is T1, Hemoglobin HbA (Homo sapiens). The series can be described thus: Binding affinity to hemoglobin (unknown origin) assessed as increase in release of carbon monooxide from carboxyhemoglobin by measuring half life of carboxyhemoglobin at 5:1 compound/Hb tetramer ratio incubated for 1 hr measured every 15 mins for 90 mins (reference value: 80 +/- 0.3 min). In kind it is protein-complex assay.

A short description of series [3]: (§1) Hemolytic activity against human RBC assessed as increase in fraction of extracellular Hb level at 1 mM after 1 hr. It counts as ADME, cell-based, Erythrocyte. Conditions: red blood cells (erythrocytes), read-out: Activity. In short, it runs like this: (§2)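 Human red blood cells (50 µM Hb) incubated with compound at 1 mM in 0.1 vol % DMSO. Read-out is extracellular Hb as a fraction of total Hb. "-" denotes less than 1% of total Hb released.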

The nature of series [4]: Aqueous solubility of the compound in DMSO/[…] solution at 2.5 mM. Particulars: 2500 µM. In kind it is physicochemical. The gist of the method:
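Compound made up at 2.5 mM in DPBS containing 1 vol% DMSO. Scored by visual inspection of the solution: "+" if no aggregates or crystals are seen, "-" if aggregates or crystals appear.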

Series [5] can be described thus: Hemolytic activity against human RBC assessed as fraction of extracellular Hb level at 1 mM after 1 hr relative to total Hb level. In kind it is ADME, cell-based, Erythrocyte. Particulars: red blood cells (erythrocytes), read-out: Activity. In short, it runs like this: as §2
Another series deals with Erythrocyte. The series is described as §1. It counts as ADME, cell-based. Conditions: erythrocyte, 1 h, 1000 µM. In short, it runs like this: as §2
Series [6] has as its target T1, Hemoglobin HbA (Homo sapiens). The series can be described thus: Binding affinity to hemoglobin (unknown origin) assessed as partial oxygen pressure at which 50% of Hb is oxygenated (reference value: 17 +/- 0.3 mmHg). In kind it is protein-complex assay.

T1 sequence (P68871 2-147 partner limits assumed): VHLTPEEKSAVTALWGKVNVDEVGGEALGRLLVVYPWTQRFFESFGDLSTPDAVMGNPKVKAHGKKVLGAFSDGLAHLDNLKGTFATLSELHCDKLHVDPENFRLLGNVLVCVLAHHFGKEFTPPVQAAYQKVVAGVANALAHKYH
T1 sequence (P69905 2-142 limits assumed): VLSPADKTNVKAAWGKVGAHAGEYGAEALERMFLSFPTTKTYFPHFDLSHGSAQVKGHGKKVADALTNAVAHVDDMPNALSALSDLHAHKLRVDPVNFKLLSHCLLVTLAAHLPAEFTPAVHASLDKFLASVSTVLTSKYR

Turning to `Cc1cc(C)cc(C(=O)N[C@H](Cc2ccc(-c3ccco3)cc2)C(=O)N[C@@H](Cc2c[nH]c3ccccc23)C(=O)O)c1`, the T1/2 in series [1] was 1 h; in series [2] it was 1.18 h. Moreover, the hemolysis at 1 h, 1000 µM in series [3] was in the range of 1 to 2%. The solubility entry in series [4] is listed as “Insoluble”.
For `Cc1cc(C)cc(C(=O)N[C@H](Cc2ccc(-c3cncnc3)cc2)C(=O)N[C@@H](Cc2c[nH]c3ccccc23)C(=O)O)c1`, the figures for the T1/2 in series [1] and in series [2] were 1.28 h and 1.33 h, respectively. Moreover, the hemolysis at 1 h, 1000 µM in series [5] is less than 1%. In series [4], the solubility entry is reported as “Soluble”.
In the case of `Cc1cc(C)cc(C(=O)N(C)[C@H](Cc2ccc(-c3ccccc3)cc2)C(=O)N[C@@H](Cc2c[nH]c3ccccc23)C(=O)O)c1`, the T1/2 in series [2] was 1.15 h. For the same molecule, the Activity entry with Erythrocyte is “Toxic”; in series [6] it was 19 mmHg. The solubility result in series [4] is given as “Insoluble”.
On to `Cc1cc(C)cc(C(=O)N[C@H](Cc2ccc(-c3ccc(CN(C)C)o3)cc2)C(=O)N[C@@H](Cc2c[nH]c3ccccc23)C(=O)O)c1`, for which the T1/2 in series [1] worked out at 1.12 h; in series [2], 1.2 h. The hemolysis at 1 h, 1000 µM in series [5] was less than 1%. Moreover, in series [4], the solubility result is given as “Insoluble”.
Consider `Cc1cc(C)cc(C(=O)N(C)[C@H](Cc2ccccc2)C(=O)N[C@@H](Cc2c[nH]c3ccccc23)C(=O)O)c1`, for which the T1/2 was 1.08 h in series [1] and 1.23 h in series [2]. Also, the hemolysis at 1 h, 1000 µM in series [5] is less than 1%. For the same molecule, the solubility result in series [4] is given as “Insoluble”.
In the case of `Cc1cc(C)cc(C(=O)N[C@H](Cc2ccc(-c3c(CO)noc3C)cc2)C(=O)N[C@@H](Cc2c[nH]c3ccccc23)C(=O)O)c1`, the T1/2 in series [1] worked out at 1.08 h; in series [2], 1.17 h. Moreover, in series [5], the hemolysis at 1 h, 1000 µM is less than 1%. Moreover, the solubility entry in series [4] is reported as “Soluble”.
In the case of `Cc1cc(C)cc(C(=O)N[C@H](Cc2ccc(-c3c(C(=O)O)noc3C)cc2)C(=O)N[C@@H](Cc2c[nH]c3ccccc23)C(=O)O)c1`, the T1/2 in series [1] was 1.18 h; in series [2], 1.3 h. The hemolysis at 1 h, 1000 µM in series [5] is less than 1%. Moreover, the solubility entry in series [4] is listed as “Soluble”.
As for `Cc1cc(C)cc(C(=O)N[C@H](Cc2ccc(-c3c(C)noc3C)cc2)C(=O)N[C@@H](Cc2c[nH]c3ccccc23)C(=O)O)c1`, the T1/2 in series [1] was determined as 0.95 h; in series [2], 1.2 h. The hemolysis at 1 h, 1000 µM in series [5] was less than 1%. Further, in series [4], the solubility result is “Insoluble”.
The matching figures for `Cc1cc(C)cc(C(=O)N[C@H](Cc2ccc(-c3cnn(C)c3)cc2)C(=O)N[C@@H](Cc2c[nH]c3ccccc23)C(=O)O)c1`: 1.15 h, 1.23 h, less than 1% and “Soluble”.
With `Cc1cc(C)cc(C(=O)N[C@H](Cc2ccccc2)C(=O)N[C@@H](Cc2c[nH]c3ccccc23)C(=O)O)c1`, in series [1], the T1/2 came to 1.05 h. Further, in series [5], the hemolysis at 1 h, 1000 µM is less than 1%. In addition, the solubility entry in series [4] is given as “Insoluble”.
Take `Cc1cc(C)cc(C(=O)N[C@H](Cc2ccc(-c3ccccc3)cc2)C(=O)N[C@@H](Cc2c[nH]c3ccccc23)C(=O)O)c1`: the T1/2 worked out at 1.07 h in series [1] and 1.15 h in series [2]. Moreover, the hemolysis at 1 h, 1000 µM in series [5] was less than 1%. The solubility entry in series [4] was “Insoluble”.

Values taken from ChEMBL document CHEMBL4196122, “Design, Synthesis, and Biological Evaluation of Allosteric Effectors That Enhance CO Release from Carboxyhemoglobin” (ACS Med Chem Lett, 2018).
